Some of the results follow. Values without a mark were called inactive. Calls of active or inactive are those of the source.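 How the source made its calls: active means inhibition of pump activity above 50%; inactive means the rest.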
These compounds were tested against ATP-dependent translocase ABCB1 (Homo sapiens) (UniProt P08183) (assay: blockers of ABCB1-mediated dye efflux – cell-based, single point, ABCG2 counter-screen, confirmation (AID 1451;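 further: 0% = DMSO and 100% = nicardipine full pump inhibition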)). Settings: CCRF-Adr cells, JC-1 efflux, flow cytometry; at 6.6 µM; active compounds read high.
Method in brief: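 Material – ABCB1-expressing CCRF-Adr cells · Quantity – 3 million cells per mL final in well · Reagent – JC-1 substrate · Dosing – single test-compound dose, 6.6 µM final · Schedule – 10 min exposure, 25 °C · Technique – flow cytometry, 530 nm emission · Benchmarks – nicardipine as high control, DMSO as low control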

Sequence of ATP-dependent translocase ABCB1 (Homo sapiens) (P08183 whole entry, looked up): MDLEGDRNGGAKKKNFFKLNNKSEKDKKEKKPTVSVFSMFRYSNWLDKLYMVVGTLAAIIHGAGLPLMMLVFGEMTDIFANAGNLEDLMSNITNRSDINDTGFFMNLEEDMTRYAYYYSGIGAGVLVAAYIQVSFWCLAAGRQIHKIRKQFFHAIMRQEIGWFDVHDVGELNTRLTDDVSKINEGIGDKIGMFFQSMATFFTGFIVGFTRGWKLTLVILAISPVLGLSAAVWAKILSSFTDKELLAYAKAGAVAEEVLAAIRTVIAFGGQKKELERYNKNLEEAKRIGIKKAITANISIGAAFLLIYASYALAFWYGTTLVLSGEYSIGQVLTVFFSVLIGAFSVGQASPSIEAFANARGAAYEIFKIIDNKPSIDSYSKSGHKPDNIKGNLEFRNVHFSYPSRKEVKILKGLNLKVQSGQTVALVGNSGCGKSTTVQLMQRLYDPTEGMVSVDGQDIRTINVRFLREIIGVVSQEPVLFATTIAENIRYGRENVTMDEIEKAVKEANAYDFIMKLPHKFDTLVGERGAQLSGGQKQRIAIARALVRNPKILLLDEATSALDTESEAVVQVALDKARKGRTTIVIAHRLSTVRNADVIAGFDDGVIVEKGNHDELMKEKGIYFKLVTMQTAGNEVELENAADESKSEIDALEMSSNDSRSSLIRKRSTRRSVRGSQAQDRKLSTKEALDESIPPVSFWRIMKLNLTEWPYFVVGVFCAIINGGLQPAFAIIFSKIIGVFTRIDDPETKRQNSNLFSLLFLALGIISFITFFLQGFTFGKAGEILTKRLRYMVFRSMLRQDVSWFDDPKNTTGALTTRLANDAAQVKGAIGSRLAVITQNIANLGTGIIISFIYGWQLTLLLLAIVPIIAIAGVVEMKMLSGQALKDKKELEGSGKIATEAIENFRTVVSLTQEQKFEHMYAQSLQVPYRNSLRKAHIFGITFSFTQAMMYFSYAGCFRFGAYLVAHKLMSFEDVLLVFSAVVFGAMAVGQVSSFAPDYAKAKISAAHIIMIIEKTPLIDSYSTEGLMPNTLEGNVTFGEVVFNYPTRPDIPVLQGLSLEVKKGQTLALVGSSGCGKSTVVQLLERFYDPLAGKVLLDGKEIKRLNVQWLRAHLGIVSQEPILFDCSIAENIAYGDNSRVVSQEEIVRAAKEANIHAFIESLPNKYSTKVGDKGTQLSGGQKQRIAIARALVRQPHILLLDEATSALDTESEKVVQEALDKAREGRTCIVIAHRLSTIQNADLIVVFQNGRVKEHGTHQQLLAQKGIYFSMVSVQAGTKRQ

SMILES	inhibition
CCOCC(=O)Nc1sc2c(c1C(=O)OCC)CCCC2	2.32%
Cc1ccc(-n2c(SCC(=O)Nc3ncc(Cl)cc3Cl)nc3ccccc32)cc1	41.2%
C/C(=N\Nc1ncc(Cl)cc1Cl)c1ccc(S(=O)(=O)NCc2ccco2)cc1	1.61%
COc1ccc(C)cc1NC(=O)C(Sc1ccccc1)c1ccccc1 (stereo not drawn)	3.76%
C=CCn1c(SCCOc2ccc(OC)cc2)nnc1C(NC(=O)c1ccc(OC)cc1)C(C)C (stereo not drawn)	23.6%
O=C(Cc1c[nH]c2ccccc12)N/N=C/c1cccc(F)c1	-0.99%
COc1cccc(NC(=O)c2ccc(Cn3cc([N+](=O)[O-])cn3)o2)c1	-0.63%
CCN1/C(=C/c2ccc3ccc(C)cc3[n+]2CC)Sc2ccccc21	-9.15%
Cc1c(CCOC(=O)CC23CC4CC(CC(C)(C4)C2)C3)sc[n+]1Cc1ccc([N+](=O)[O-])cc1	0.26%
CCOC(=O)c1sc(NC(=O)CSc2nnc(-c3ccco3)o2)c(C(=O)OCC)c1C	15.2%
COc1ccc(-n2c(C)cc(C(=O)COC(=O)c3cc(OC)c(OC)cc3NC(=O)c3cccs3)c2C)cc1	3%
Cc1ccc(OCC(O)CN2CCN(CC(O)COc3ccc(C)cc3Cl)CC2)c(Cl)c1 (stereo not drawn)	17.1%
Cc1cccc2cc(CN(Cc3cccs3)C(c3nnnn3C3CCCC3)C(C)C)c(=O)[nH]c12 (stereo not drawn)	61.6% (active)
